High-throughput results from PubChem BioAssay.
MEKK2wt PB1 HTS: raises or lowers MEK5 binding to wildtype human MEKK2 PB1 domain; Q9Y2U5; bead flow cytometry, Alexa488-MEK5 binding to MEKK2 WT; actives lie on both sides; binding response (% of control), % at 10 µM; 290,000 tested, 1.1% active; AID 1531; in the data active = binding response below about 67% or above about 130%
MEKK2 mut-MEK5: signal of MEK5 binding to mutant human MEKK2 PB1 domain; bead flow cytometry, Alexa488-MEK5 binding to MEKK2 mutant; percent response, % at 10 µM; 290,000 tested, 0.35% active; AID 1530; in the data active = percent response above about 24%, passing the limit was not always enough
UCH37 DUB inh: inhibitors of human deubiquitinating enzyme UCH37; Q9Y5K5; purified proteasome/UCH37, Ub-AMC cleavage fluorescence; inhibition, % (no concentration beside the values); 330,000 tested, 0.33% active; AID 588478;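 active = mean inhibition over replicate wells above about 20%, limit read from the data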
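Material: Human UCH37 enzyme supplied as purified proteasome complex | Schedule: 30 min preincubation with enzyme, 25 min cleavage at room temperature | Detection: AMC fluorescence 355/460 nm | Measure: % inhibition of Ub-AMC cleavage fluorescence | Controls: Wells without proteasome as full block, compound-free enzyme plus substrate as uninhibited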
UBC13 polyUb: inhibitors of human UBC13 polyubiquitin chain formation; inhibition, % at 20 µM; AID 485273; P61088; 330,000 tested, 0.47% active; TR-FRET; in the data active = inhibition above about 45%, passing the limit was not always enough
Target sequence (P61088 whole entry, looked up): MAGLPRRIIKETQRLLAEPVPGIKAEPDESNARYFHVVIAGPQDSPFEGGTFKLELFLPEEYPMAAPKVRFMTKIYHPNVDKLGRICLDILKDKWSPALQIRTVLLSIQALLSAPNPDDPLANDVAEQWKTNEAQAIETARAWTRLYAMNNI
MEKK3 PB1 HTS: raises or lowers MEK5 binding to the human MEKK3 PB1 domain; Q99759; bead-based flow cytometry, Alexa488-MEK5 binding to MEKK3; actives lie on both sides; 0 = blocked by unlabeled MEK5, 100 = vehicle; binding response (% of control), % at 10 µM; 290,000 tested, 1.4% active; AID 1529;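 active = binding response more than 3 SD above or below the average of its plate-row segment, actives on both sides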;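 also: Alexa488 bead fluorescence after subtracting the streptavidin-only scavenger bead signal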
Target sequence (Q99759 whole entry, looked up, the tested form may be a part): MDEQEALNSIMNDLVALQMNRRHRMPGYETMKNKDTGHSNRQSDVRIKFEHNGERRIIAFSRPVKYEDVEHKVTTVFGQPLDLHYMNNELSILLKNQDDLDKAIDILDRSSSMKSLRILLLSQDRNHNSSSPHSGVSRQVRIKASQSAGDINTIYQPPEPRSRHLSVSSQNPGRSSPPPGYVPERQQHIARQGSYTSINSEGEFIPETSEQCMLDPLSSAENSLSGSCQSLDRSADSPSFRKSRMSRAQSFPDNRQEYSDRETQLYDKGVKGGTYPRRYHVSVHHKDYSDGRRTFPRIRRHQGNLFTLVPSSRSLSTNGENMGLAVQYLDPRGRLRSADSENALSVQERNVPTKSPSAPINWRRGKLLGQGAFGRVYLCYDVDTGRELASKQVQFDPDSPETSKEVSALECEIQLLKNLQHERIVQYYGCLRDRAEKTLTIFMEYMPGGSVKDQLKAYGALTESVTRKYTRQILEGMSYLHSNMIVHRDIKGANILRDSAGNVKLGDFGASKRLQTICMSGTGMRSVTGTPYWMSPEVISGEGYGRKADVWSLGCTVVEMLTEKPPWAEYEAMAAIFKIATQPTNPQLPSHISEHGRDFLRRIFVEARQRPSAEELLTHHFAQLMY
Apaf1 inhib: blocks human Apaf-1 apoptosome activity | O14727 | reconstituted apoptosome caspase-3 activity, DEVD-Rh110 fluorescence | inhibition, % at 20 µM | 330,000 tested, 0.71% active | AID 489030; active = inhibition of at least 40% at 20 µM
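Medium: Hepes buffer, pH 7.5 / System: biochemical Apaf-1 apoptosome reconstitution / Measured by: Rh110 fluorescence, excitation 480 nm, emission 540 nm / Times: compound with Apaf-1, dATP, procaspase-3 30 min, then 50 min reaction, room temperature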
MEKK2wt confirm: raises or lowers MEK5 binding to wildtype human MEKK2, retest; shares compounds with MEKK3 PB1 HTS; bead flow cytometry, Alexa488-MEK5 binding to MEKK2 WT; actives lie on both sides; binding response (% of control), % at 10 µM; 5,900 tested, 2.4% active; AID 1892; in the data active = binding response below about 16% or above about 210%; inactive = in between
MEKK2mut confirm: signal of MEK5 binding to mutant human MEKK2, retest | bead flow cytometry, Alexa488-MEK5 binding to MEKK2 mutant | shares compounds with MEKK3 PB1 HTS | AID 1893 | 5,900 tested, 2% active | percent response, % at 10 µM; in the data active = percent response mostly above about 71%, no sharp cut-off; inactive = mostly below about 38%;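 also: higher means compound restores mutant binding toward wildtype level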
MEKK3 confirm: MEKK3-MEK5 PB1 inhibition, single concentration confirmation; bead flow cytometry, Alexa488-MEK5 binding to MEKK3; active compounds read low; shares compounds with MEKK3 PB1 HTS; binding response (% of control), % at 10 µM; 5,900 tested, 1.8% active;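 active = binding response below 72% of control, or above a set upper limit, though filed actives all read lower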;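 also: lower values mean stronger disruption of MEK5 binding to MEKK3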
Hits are given with their value; 0 = inactive; - = not tested or not shown; [ ] = another dose, or the depositor's remark. Hits are enriched below; roughly 3% of the tested compounds scored in any of these assays.

SMILES | MEKK2wt PB1 HTS | MEKK2 mut-MEK5 | UCH37 DUB inh | UBC13 polyUb | MEKK3 PB1 HTS | Apaf1 inhib | MEKK2wt confirm | MEKK2mut confirm | MEKK3 confirm
Cc1cccc(C)c1OCCN1CCCC1 | 0 | 0 | 0 | 0 | 0 | 0 | - | - | -
CN(C)S(=O)(=O)c1cccc(NC(=O)c2c[nH]c3ccccc23)c1 | 0 | 0 | 0 | 0 | 0 | 0 | - | - | -
COc1cc2c(cc1NC(=S)Nc1cccc(C)c1)oc1ccccc12 | 0 | 0 | 0 | 0 | 0 | 0 | - | - | -
CC(C)(C)c1ccccc1OCCOCCN1CCCCCC1 | 164 | 0 | 0 | 0 | 0 | 0 | 0 | 0 | 0
COc1ccc(NC(=O)Nc2cc3oc4ccccc4c3cc2OC)cc1 | - | - | 0 | 0 | - | 0 | - | - | -
CC(=O)Nc1ccc(NC(=O)CN(C)S(=O)(=O)c2ccc3ccccc3c2)cc1 | 0 | 0 | 0 | 0 | 0 | 0 | - | - | -
COc1ccc(C2N(c3ccccc3)C(=S)N3CCCN23)cc1 (stereo not given) | 0 | 0 | 0 | 0 | 139 | 0 | 0 | 0 | 0
Cc1c(C)n2c(SCC(=O)N3CCN(c4ccccc4)CC3)nnc2[nH]c1=O | - | - | 0 | 0 | - | 0 | - | - | -
CCOc1ccc(N(C(=O)c2snc(C(N)=O)c2N)C(C)C(=O)NC2CCCCC2)cc1 (stereo not given) | 0 | 0 | 0 | 0 | 0 | 0 | - | - | -
COc1cccc(-c2nc(Cc3ccc(OC)c(OC)c3)no2)c1 | -6.0[inhibitor] | 0 | 0 | 0 | 0 | 0 | 0 | 0 | 0
CC(C)(C)c1ccc(OCCC(=O)Nc2cccc(S(=O)(=O)N3CCCCC3)c2)cc1 | 0 | 0 | 0 | 0 | 0 | 0 | - | - | -
OCC1(CCOc2ccccc2)CCN(CC2=Cc3cc(Cl)ccc3OC2)CC1 | 153 | 0 | 0 | 0 | 0 | 0 | 0 | 0 | 0
CC(C)N1C(=O)CN(C2CCCCCC2)C(=O)C1c1ccccc1F (stereo not given) | 0 | 0 | 0 | 0 | 0 | 0 | - | - | -
Cc1sc2nc(CN3CCC(C)CC3)nc(Cl)c2c1C | 0 | 0 | 0 | 0 | 161 | 0 | 0 | 0 | 0
O=C(Nc1ccc(Cl)c(Cl)c1)c1ccc(Cl)c(Cl)c1 | 162 | 56 | - | 0 | 0 | 0 | 0 | 0 | 0
CCC(C)Cn1c(C)nc2ccccc21 (stereo not given) | 0 | 0 | 0 | 0 | 0 | 0 | - | - | -
Cn1cc(C2CC(c3ccccc3)=NN2C(=O)c2ccccc2)c2ccccc21 (stereo not given) | 0 | 0 | 0 | 0 | 0 | 0 | - | - | -
COc1cc2oc(-c3ccc(O)cc3)cc(=O)c2c(OC)c1O | 35.0[inhibitor] | 0 | - | 0 | 37.0[inhibitor] | 0 | 0 | 0 | 0
C=CCOc1cccc(C=NNC(=O)CN(c2cc(Cl)ccc2OC)S(=O)(=O)c2ccc(C)c([N+](=O)[O-])c2)c1 | - | - | 0 | - | - | - | - | - | -
O=C1NC(c2ccc(Cl)cc2)=COc2ccccc21 | 0 | 0 | 0 | 0 | 143.0 | 0 | 0 | 0 | 0
CN1CCN(NC(=S)NC(C)(C)CC(C)(C)C)CC1 | 0 | 0 | 0 | 0 | 58.0[inhibitor] | 0 | 0 | 0 | 0
O=S(=O)(c1ccc(Oc2ccccc2)cc1)N1CCOCC1 | 0 | 0 | 0 | 0 | 0 | 0 | - | - | -
CCOc1ccccc1NC(=O)NC1CCN(CC(=O)Nc2ccc3c(c2)OCCO3)CC1 | 0 | 0 | 0 | 0 | 75[inhibitor] | 0 | 0 | 0 | 0
O=C(COC(=O)CCNS(=O)(=O)c1ccc2c(c1)OCCO2)NC1CCCc2ccccc21 (stereo not given) | 0 | 0 | 0 | 0 | 124 | 0 | 0 | 0 | 0
COc1ccc(OC)c(C2C3=C(CCCC3=O)Nc3nnnn32)c1 (stereo not given) | 0 | 0 | 0 | 0 | 133 | 0 | 0 | 0 | 0
SMILES | MEKK2wt PB1 HTS | MEKK2 mut-MEK5 | UCH37 DUB inh | UBC13 polyUb | MEKK3 PB1 HTS | Apaf1 inhib | MEKK2wt confirm | MEKK2mut confirm | MEKK3 confirm
CC(C)(C)OC(=O)N1CCC(c2cc(=O)n3[nH]cc(C(=O)NC4CCCC4)c3n2)CC1 | 0 | 0 | 0 | 0 | 0 | 0 | - | - | -
CC1CCCC(NC(=O)COC(=O)c2sc3ccccc3c2Cl)C1C (stereo not given) | 0 | 0 | 0 | 0 | 135 | 0 | 0 | 0 | 0
CN(C)c1ccc(/C=N/NC(=O)c2ccc(NC(=O)c3ccccc3)cc2)cc1 | 0 | 0 | - | 0 | 73[inhibitor] | 0 | 0 | 0 | 0
CCS(=O)(=O)c1nc(S(=O)(=O)c2ccc(Cl)cc2)c(N2CCc3ccccc3C2)s1 | 0 | 0 | 0 | 0 | 135 | 0 | 0 | 0 | 0
S=c1[nH]nc2ccccn12 | - | - | 0 | - | - | - | - | - | -
CCOC(=O)c1c(CSCc2ccccc2)oc2ccc(O)c(CN(C)C)c12 | 137.0 | 0 | 0 | 0 | 0 | 0 | 0 | 0 | 0
O=C(NC1CCN(Cc2ccccc2)CC1)c1ccc(Cn2c(=S)[nH]c3ccc(N4CCOCC4)cc3c2=O)cc1 | 154 | 0 | 0 | 0 | 0 | 0 | 0 | 0 | 0
COc1ccc(S(=O)(=O)Nc2ccccc2C(=O)OC2CCCN(C)C2)cc1OC (stereo not given) | 0 | 0 | 0 | 0 | 0 | 0 | - | - | -
O=S(=O)(NC1c2cccc3cccc(c23)C1Sc1ncccn1)c1ccccc1 (stereo not given) | 0 | 0 | 0 | 0 | 144.0 | 0 | 0 | 0 | 0
O=C(NCCCN1CCCCCC1)c1ccc2c(Cl)c3c(nc2c1)CCCC3 | 160 | 0 | 0 | 0 | 0 | 0 | 0 | 0 | 0
N/C(=N\OS(=O)(=O)c1ccccc1)c1cccnc1 | 0 | 0 | 0 | - | 130 | - | 0 | 0 | 0
CCn1c(C)c(C=NNc2nc3ccccc3s2)c2ccccc21 | - | - | 0 | - | - | - | - | - | -
COc1ccc(/C=C/CN2CCCC(CO)(Cc3cccc(Cl)c3)C2)cc1 (stereo not given) | 159 | 0 | 0 | 0 | 0 | 0 | 0 | 0 | 0
N/C(=N\OS(=O)(=O)c1ccc2ccccc2c1)c1cccnc1 | 0 | 0 | 0 | 0 | 0 | 0 | - | - | -
O=C(O)c1[nH]c2ccccc2c1C=NCc1ccccc1Cl | 0 | 0 | 0 | 0 | 0 | 0 | - | - | -
O=C1c2ccccc2-c2onc3ccc(NCCCn4ccnc4)c1c23 | 28[inhibitor] | 0 | 0 | 0 | 33[inhibitor] | 0 | 0 | 0 | 42
COc1ccc(CCNC(=O)CCc2cn(C)c3ccccc23)c(OC)c1OC | 0 | 27 | 0 | 0 | 0 | 0 | 0 | 0 | 0
CCc1cc2ccc(OC)cc2nc1SCC(=O)Nc1cc(C)on1 | 0 | 0 | 0 | 0 | 123 | 0 | 0 | 0 | 0
COc1ccc(N2CSC3=C(C#N)C(c4cccc(OC)c4OC)CC(=O)N3C2)cc1 (stereo not given) | 0 | 0 | 0 | 0 | 0 | 0 | - | - | -
Cc1ccc(C=NNC(=O)c2cc(-c3ccncc3)nc3ccccc23)o1 | - | - | 0 | - | - | - | - | - | -
